Consider six molecules from article PMC5417661 (Drug Design, Development and Therapy, 2017).

Data set [1] has as its system A2780/Adr (drug resistant). The data set can be described thus: Fluorometric microculture cytotoxicity assay. In kind it is cell-based, human. The settings on record: for IC50 ratio (resistant vs sensitive cells): A2780/Adr vs A2780; for IC50: 72 h, A2780/Adr (drug resistant) ovarian carcinoma. The procedure, abridged: (§1)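 FMCA with cells seeded into plates pre-loaded with compound and stored at −20°C or −80°C. Seeding was 1,000–2,500 (384-well) or 5,000–10,000 (96-well) cells/well. Culture media: RPMI 1640 for CCRF-CEM, A2780, A2780/Adr, BXPC-3, U-937 and RPMI 8226; McCoy's for HT29 and HCT116. After 72 h, plates were washed and given fluorescein diacetate buffer for 45 min, then fluorescence was read. Survival index = (treated − blank)/(control − blank); IC50 taken from curves.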

Data set [2] has as its system developing blood vessels of chick embryo. The data set can be described thus: Ex ovo chicken embryo chorioallantoic membrane. The class given is in vivo. The note with it: for effect on blood vessel growth and integrity: 10 nM, vs DMSO vehicle; for growth of the blood vessels (change in relative surface area) / vascular integrity (discontinuity of the vessels): 50 nM, 24 and 48 h posttreatment, vs controls. The procedure, abridged:
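Fertilized eggs incubated at 37.5°C and 60% humidity, then opened into 10 cm dishes on day 4. Two days later a 5 mm filter paper carrying test compound (10, 50, 200 nM), reference vascular disrupting agent or DMSO was laid on the CAM between two main vessels. Eggs were incubated 2 more days and photographed at 0, 24 and 48 h. Read-outs: relative surface area of vessels touching the paper, and disruption index (intact segments >10 mm).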

The test system of another data set is Caco-2 cell monolayers. The data set can be described thus: Caco-2 permeability assay. In kind it is in vitro ADME, human. The procedure, abridged:
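Caco-2 monolayers grown to confluence on collagen-coated polycarbonate transwell membranes. Buffer was HBSS with 10 mM HEPES and 15 mM glucose, pH 7.4; the receiver side also held 1% BSA. 5 μM test compound was dosed apically (A-to-B) or basolaterally (B-to-A) at 37°C, 5% CO2. Donor and receiver were sampled at 120 min, in duplicate. Co-applied Lucifer yellow checked integrity. High permeability: Papp A-to-B ≥1.0×10−6 cm/s.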

The test system of data set [3] is panel of eight cancer cell lines. The data set can be described thus: FMCA, range over the panel of cancer cell lines. The note with it: read-out: IC50, range over cell lines. In kind it is cell-based, human. The procedure, abridged: as §1
Another data set has as its system HCT116 cells. The data set can be described thus: Live cell microscopy. The class given is cell-based, human. The note with it: HCT116, 50 nM, 30 cells. The procedure, abridged:
(§2)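 HCT116, HCT8 and MCF10A cells were given 50 nM test compound or a reference tubulin agent and imaged on an IncuCyte immediately and for 3 days, at 1 h intervals, in three replicates. Growth curves used mean confluence from six images per time point. Mitotic duration and mitotic fate were scored from time-lapse films: 10 cells per well, 30 cells per condition.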

A further data set relates to HCT8 cells. The data set can be described thus: Live cell microscopy. The class given is cell-based, human. The note with it: HCT8, 50 nM, 30 cells. The procedure, abridged:
as §2

Another data set has as its system MCF10A cells. Description: Live cell microscopy. The settings on record: 50 nM, 30 cells. The class given is cell-based, human. The procedure, abridged: as §2
The subject of data set [4] is HCT116, HCT8 and MCF10A cells. In kind it is cell-based, human. The procedure, abridged:
as §2

A further data set concerns OvCar-8 cells. Description: Time-lapse mitotic index and cell death index in OC cell lines. The class given is cell-based, human. The settings on record: OvCar-8, 12.5 nM. The procedure, abridged: (§3)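 Ovarian OvCar-8, OvCar-4 and CaOv-3 cells were time-lapse filmed for 3 days, starting immediately after adding 12.5 nM test compound, 12.5 nM paclitaxel or vehicle alone. Mitotic index and cell death index were scored from the films at 12, 24, 48 and 72 h.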

A further data set concerns OvCar-4 cells. The data set can be described thus: Time-lapse mitotic index and cell death index in OC cell lines. The class given is cell-based, human.
In the next data set the test system is CaOv-3 cells. Description: Time-lapse mitotic index and cell death index in OC cell lines. The class given is cell-based, human. The settings on record: CaOv-3, 12.5 nM. The procedure, abridged:
as §3

Another data set relates to bovine tubulin protein. Description: In vitro tubulin polymerization assay. In kind it is biochemical. The note with it: cell-free, 60 min. The procedure, abridged: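 Commercial kit using bovine tubulin, cell-free. The test compound was tested at 1.0–10 µM. Vincristine and paclitaxel at 3.0 µM served as inhibition and stabilization controls. Compounds were dissolved in DMSO and diluted in sterile water to at most 0.1% DMSO, which was the solvent control. Polymerization was followed by a fluorescent reporter incorporated into microtubules and read continuously at 360/450 nm for 60 min.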

Data set [5] deals with cocultures of endothelial colony forming cells (ECFCs) and adipocyte derived stem cells (ADSCs). Description: Vascular tube formation assay, neoangiogenic. The note with it: 4.6 nM–10 µM, VEGF 20 ng/mL coapplied on day 0. The class given is cell-based, human. The procedure, abridged:
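Cocultures of GFP-labelled endothelial colony forming cells and adipocyte-derived stem cells (StemKit). Compounds were co-applied with VEGF (20 ng/mL) on day 0 to follow cord formation. Fluorescent and phase-contrast images (10×) were taken every 6 h for up to 8 days. Cord length (mm/mm2) and branch points were analysed from 3–6 separate samples per condition.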

The test system is the same in data set [6]. The data set can be described thus: Vascular tube formation assay, disruption of established cords. The class given is cell-based, human. The procedure, abridged:
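Cocultures of GFP-labelled endothelial colony forming cells and adipocyte-derived stem cells were stimulated with VEGF (20 ng/mL) to form cords. Compounds were added to the established cords at 96 h. Images were taken every 6 h and scored for relative cord length and branch points. pIC50 came from a four-parameter logistic fit of area-under-curve data between 96 and 186 h.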

Data set [7] can be described thus: Plasma levels in the maximal tolerated dose study. The class given is in vivo, NMRI nu/nu female mice. The procedure, abridged: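 In the maximal tolerated dose study, female NMRI nu/nu mice received test compound PO at 10, 20 or 40 mg/kg. Plasma concentrations were measured 1 and 4 h after dosing.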
In a further data set the test system is A2780 xenograft. The data set can be described thus: Human OC cell xenograft study. In kind it is in vivo, NMRI nu/nu female nude mice.

Consider `CCC[C@H](Nc1nc(-c2ccc(NC(=O)NCC)c(OC)c2)ncc1C)c1cccnc1` [CYT997, lexibulin], for which the “IC50 ratio (resistant vs sensitive cells)” value (from here on “IC50 ratio”) in data set [1] is on record as 3.35. Also, in data set [1] (Homo sapiens, A2780 ADR), inhibition was half-maximal at 183 nM (IC50).

Take `COc1ccc(/C=C\c2cc(OC)c(OC)c(OC)c2)cc1O` [Combretastatin A4, reference compound]: in data set [2], the “effect on blood vessel growth and integrity” value is “ineffective”; the “growth of the blood vessels (change in relative surface area)” value was “significantly suppressed”; the “vascular integrity (discontinuity of the vessels)” value is “significantly suppressed”.

On to `COc1ccc2[nH]cc(CCNc3nccc(Nc4cccc5c4ccn5C)n3)c2c1` [NOV202], for which the Efflux ratio in the data set on Caco-2 cell monolayers (bi-directional Caco-2) came to 1.0. Further, the Efflux substrate result in the data set on Caco-2 cell monolayers (significant efflux: efflux ratio >3.0 and Papp B-to-A ≥1.0×10^−6 cm/s) is “no significant efflux”. Further, the results for the IC50 in [1] and in [3] were 2.3 nM and 2.3 to 12 nM, respectively. The “IC50 ratio” value in data set [1] was 0.96. For the same molecule, the “average duration of mitosis” value with HCT116 cells stood at 26.2 ± 7.1 h; with HCT8 cells it was 11.8 ± 3.1 h; with MCF10A cells it was 16.4 ± 5.2 h. The “cell population growth (cell confluency)” value in data set [4] (50 nM, filmed for 3 days) is recorded as “strong growth suppression”. Moreover, the “effect on interphase and mitotic microtubule networks” value in data set [4] (15–50 nM, data not shown) was “markedly disrupted or completely wiped out”. Further, the “mitotic index (MI)” value in the data set with OvCar-8 cells (12 h) is on record as 27.0%±4.0%; in the data set with OvCar-4 cells (OvCar-4, 12.5 nM, 12 h) it was 24.0%±9.5%; in the data set with CaOv-3 cells (12 h) it was 12.7%±2.5%. Besides, the “cell death index (CDI)” value with OvCar-8 cells (24 h) was 29.0%±9.0%; with OvCar-8 cells (48 h), 31.0%±10.5%; with OvCar-8 cells (72 h), 30.0%±2.3%; with OvCar-4 cells (OvCar-4, 12.5 nM, 24 h) it was 13.7%±1.5%; with OvCar-4 cells (OvCar-4, 12.5 nM, 48 h), 16.3%±2.1%; in the data set with OvCar-4 cells (OvCar-4, 12.5 nM, 72 h), 12.0%±1.0%. The “cell death index (CDI)” value with OvCar-4 cells (OvCar-4, 50 nM, 24 h) is 28.7%±6.8%; in the data set on OvCar-4 cells (OvCar-4, 50 nM, 48 h), 48.3%±10.7%; in the data set with OvCar-4 cells (OvCar-4, 50 nM, 72 h), 59.3%±13.2%; in the data set with CaOv-3 cells (24 h), 46.0%±1.7%; with CaOv-3 cells (48 h) it was 68.7%±4.2%; with CaOv-3 cells (72 h) it was 77.0%±4.6%. Further, the “effect on tubulin polymerization” value in the data set on bovine tubulin protein (1.0 µM) is “slowed down the rate of the polymerization, but could not suppress it”; in the data set with bovine tubulin protein (3.0 µM) it was “suppress tubulin heterodimer polymerization”; in the data set on bovine tubulin protein (10 µM), “block the polymerization almost completely”. In [5], the “VEGF-induced cord (tube) formation” value is “completely inhibit tube formation”. The “pIC50, disruption of VEGF stimulated established cords” value in data set [6] (four-parameter logistic fit of AUC between 96 and 186 h, VEGF 20 ng/mL) was 8.3. The “effect on blood vessel growth and integrity” value in data set [2] is listed as “ineffective”. For the same molecule, the “growth of the blood vessels (change in relative surface area)” value in data set [2] was “significantly suppressed”. Further, the “vascular integrity (discontinuity of the vessels)” value in data set [2] is “significantly suppressed”. The plasma concentration came out at 21 nM in [7] (PO 10 mg/kg, 1 h post-dosing); 17 nM in [7] (PO 10 mg/kg, 4 h post-dosing); 54 nM in data set [7] (PO 20 mg/kg, 1 h post-dosing); 29 nM in data set [7] (PO 20 mg/kg, 4 h post-dosing); 309 nM in data set [7] (PO 40 mg/kg, 1 h post-dosing); 76 nM in data set [7] (PO 40 mg/kg, 4 h post-dosing). In addition, the “effect on tumor volume” value in the data set on A2780 xenograft (PO 40 mg/kg, 5 days on/2 days off, comparable to paclitaxel 24 mg/kg IV) is given as “clear antitumor effect”. Moreover, in the data set with A2780 xenograft (PO 10, 20, 40 mg/kg during the treatment), the “tolerability by body weight measurements” value was “well tolerated”.

For the molecule `CC(=O)O[C@H]1C(=O)[C@@]2(C)[C@H]([C@H](OC(=O)c3ccccc3)[C@]3(O)C[C@H](OC(=O)[C@H](O)[C@@H](NC(=O)c4ccccc4)c4ccccc4)C(C)=C1C3(C)C)[C@]1(OC(C)=O)CO[C@@H]1C[C@@H]2O` [PTX, paclitaxel], the “IC50 ratio” value in data set [1] was 3,115. The molecule further yielded an IC50 in data set [1] (Homo sapiens, A2780 ADR) of 810 nM. Also, the “effect on tubulin polymerization” value in the data set on bovine tubulin protein (3.0 µM) was “effective stabilizer of tubulin polymerization”.

As for `CC[C@]1(O)C[C@H]2CN(CCc3c([nH]c4ccccc34)[C@@](C(=O)OC)(c3cc4c(cc3OC)N(C=O)[C@H]3[C@@](O)(C(=O)OC)[C@H](OC(C)=O)[C@]5(CC)C=CCN6CC[C@]43[C@@H]65)C2)C1` [VinC, vincristine], the “IC50 ratio” value in data set [1] turned out to be 955. Moreover, the IC50 in data set [1] (Homo sapiens, A2780 ADR) amounted to 210 nM. The “effect on tubulin polymerization” value in the data set with bovine tubulin protein (3.0 µM) was “suppress tubulin heterodimer polymerization”.

`Cc1ccc(C(=O)Nc2ccc(S(=O)(=O)O)c3cc(S(=O)(=O)O)cc(S(=O)(=O)O)c23)cc1NC(=O)c1cccc(NC(=O)Nc2cccc(C(=O)Nc3cc(C(=O)Nc4ccc(S(=O)(=O)O)c5cc(S(=O)(=O)O)cc(S(=O)(=O)O)c45)ccc3C)c2)c1` [suramin, reference compound]: the “effect on established cords” value in data set [6] (100 µM, added at t=96 h) is given as “complete regression of established cords”.
